Results taken from ChEMBL document CHEMBL1136659, “Benzamide derivatives as blockers of Kv1.3 ion channel” (Bioorg Med Chem Lett, 2003).

Tests used:
[1] = molecular target: T1, Potassium voltage-gated channel subfamily A member 3 (Homo sapiens, UniProt P22001); assay: Inhibition of Kv1.3 ion channel. Measured in the Rb_Kv assay: [86Rb+] efflux from CHO cells stably transfected with Kv1.3 channel.; format: functional, cell-based
[2] = Inhibition of DiTc binding to Kv1.x channel in human brain membranes; format: cell membranes, Membrane
Procedure, shortened: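 Displacement of diTC (C20-C29 ditritio-correolide) binding to human brain membranes carrying Kv1.x channels, primarily heteromultimeric Kv1.1/Kv1.2.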

[3] = molecular target: T1, Potassium voltage-gated channel subfamily A member 3; assay: Inhibition of [86Rb+] efflux from CHO cells stably transfected with Kv1.3 channel; format: functional, cell-based
[4] = molecular target: T1, Potassium voltage-gated channel subfamily A member 3; assay: Inhibition of DiTc binding to Kv1.3 channel in human brain membranes; format: cell membranes, Membrane

T1 sequence (P22001 whole entry): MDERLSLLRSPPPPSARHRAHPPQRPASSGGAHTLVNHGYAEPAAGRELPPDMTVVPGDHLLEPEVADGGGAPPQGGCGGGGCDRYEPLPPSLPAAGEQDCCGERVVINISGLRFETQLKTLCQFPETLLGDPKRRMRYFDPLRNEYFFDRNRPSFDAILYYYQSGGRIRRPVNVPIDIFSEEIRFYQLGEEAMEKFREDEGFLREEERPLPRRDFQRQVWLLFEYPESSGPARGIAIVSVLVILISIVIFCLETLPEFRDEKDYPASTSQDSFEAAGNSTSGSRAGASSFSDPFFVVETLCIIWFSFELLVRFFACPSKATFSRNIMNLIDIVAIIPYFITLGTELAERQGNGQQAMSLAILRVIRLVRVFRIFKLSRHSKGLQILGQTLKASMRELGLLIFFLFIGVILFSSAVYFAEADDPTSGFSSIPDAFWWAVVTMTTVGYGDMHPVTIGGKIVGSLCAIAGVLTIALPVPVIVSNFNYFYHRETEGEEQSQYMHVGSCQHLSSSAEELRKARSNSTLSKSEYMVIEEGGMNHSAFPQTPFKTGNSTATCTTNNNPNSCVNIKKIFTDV

| Structure (SMILES) | IC50 [1] | also measured |
| --- | --- | --- |
| C=CCNC(=O)O[C@H]1CC[C@@](CNC(=O)c2cccc3c2OCC3)(c2ccccc2)CC1 | 3730 nM | – |
| C=CCNC(=O)N[C@H]1CC[C@@](CNC(=O)c2ccccc2OC)(c2ccccc2)CC1 | – | IC50 [2]: 120 nM; IC50 [3]: 150 nM; IC50 [4]: 29 nM |
| COc1ccccc1C(=O)NC[C@]1(c2ccccc2)CC[C@@H](NC(=O)c2ccccc2)CC1 | 1560 nM | – |
| O=C1CCC(CNC(=O)c2ccccc2)(c2ccccc2)CC1 | > 30000 nM | – |
| C=CCNC(=O)O[C@H]1CC[C@](CNC(=O)c2ccccc2OC)(c2ccccc2)CC1 | – | IC50 [2]: 170 nM; IC50 [3]: 130 nM; IC50 [4]: 140 nM |
| COc1ccccc1C(=O)NC[C@]1(c2ccccc2)CC[C@H](NC(=O)CCc2ccccc2)CC1 | 120 nM | – |
| COc1ccccc1C(=O)NC[C@]1(c2ccccc2)CC[C@@H](NC(=O)c2cccc(Br)c2)CC1 | > 30000 nM | – |
| COc1ccccc1C(=O)NC[C@]1(c2ccccc2)CC[C@H](NC(=O)c2ccccc2)CC1 | 75 nM | – |
| COc1cccc(C(=O)NCC2(c3ccccc3)CCC(=O)CC2)c1 | > 30000 nM | – |
| COc1ccccc1C(=O)NCC1CCCCC1 | > 30000 nM | – |
| C=CCNC(=O)N[C@H]1CC[C@](CNC(=O)c2ccccc2OC)(c2ccccc2)CC1 | – | IC50 [2]: 125 nM; IC50 [3]: 140 nM; IC50 [4]: 80 nM |
| COc1ccccc1C(=O)NC[C@]1(c2ccccc2)CC[C@@H](NC(=O)CCc2ccccc2)CC1 | 570 nM | – |
| COc1ccccc1C(=O)NC[C@]1(c2ccccc2)CC[C@@H](NC(=O)C=C(C)C)CC1 | 470 nM | – |
| CCC(=O)N[C@H]1CC[C@@](CNC(=O)c2ccccc2OC)(c2ccccc2)CC1 | 210 nM | – |
| COc1ccccc1C(=O)NC[C@]1(c2ccccc2)CC[C@@H](NC(C)=O)CC1 | 470 nM | – |
| CCCNC(=O)O[C@H]1CC[C@@](CNC(=O)c2ccccc2OC)(c2ccccc2)CC1 | – | IC50 [2]: 30 nM; IC50 [3]: 50 nM; IC50 [4]: 5 nM |
| CNC(=O)O[C@H]1CC[C@@](CNC(=O)c2ccccc2OC)(c2ccccc2)CC1 | – | IC50 [2]: 33 nM; IC50 [3]: 58 nM; IC50 [4]: 5 nM |
| COc1ccccc1C(=O)NC[C@]1(c2ccccc2)CC[C@@H](NC(=O)SC)CC1 | 150 nM | – |
| CCOc1ccccc1C(=O)NCC1(c2ccccc2)CCC(=O)CC1 | 580 nM | – |
| C=CCN(C)C(=O)N[C@H]1CC[C@](CNC(=O)c2ccccc2OC)(c2ccccc2)CC1 | 195 nM | – |
| CNC(=O)O[C@H]1CC[C@](CNC(=O)c2ccccc2OC)(c2ccccc2)CC1 | – | IC50 [2]: 104 nM; IC50 [3]: 150 nM; IC50 [4]: 99 nM |
| COc1ccccc1C(=O)NC[C@]1(c2ccccc2)CC[C@H](OC(=O)Nc2ccccc2)CC1 | 120 nM | – |

| Structure (SMILES) | IC50 [1] | also measured |
| --- | --- | --- |
| COc1ccccc1C(=O)NC[C@]1(c2ccccc2)CC[C@@H](NC(=O)c2ccc(Br)cc2)CC1 | > 30000 nM | – |
| COc1ccccc1C(=O)N(C)CC1(c2ccccc2)CCC(=O)CC1 | > 30000 nM | – |
| CCCC(=O)N[C@H]1CC[C@@](CNC(=O)c2ccccc2OC)(c2ccccc2)CC1 | 200 nM | – |
| COc1ccccc1C(=O)NC[C@]1(c2ccccc2)CC[C@H](NC(=O)Cc2ccccc2)CC1 | 130 nM | – |
| CNc1ccccc1C(=O)NCC1(c2ccccc2)CCC(=O)CC1 | 600 nM | – |
| COc1ccccc1C(=O)NC[C@]1(c2ccccc2)CC[C@@H](NC(=O)Cc2ccccc2)CC1 | 1050 nM | – |
| COc1ccccc1C(=O)NC[C@]1(c2ccccc2)CC[C@H](OC(=O)NCCCc2ccccc2)CC1 | 535 nM | – |
| C/C=C/C(=O)N[C@H]1CC[C@](CNC(=O)c2ccccc2OC)(c2ccccc2)CC1 | 100 nM | – |
| C=CCOC(=O)N[C@H]1CC[C@](CNC(=O)c2ccccc2OC)(c2ccccc2)CC1 | – | IC50 [2]: 68 nM; IC50 [3]: 90 nM; IC50 [4]: 72 nM |
| COc1ccccc1C(=O)NC[C@]1(c2ccccc2)CC[C@H](OC(=O)NCCc2ccccc2)CC1 | 420 nM | – |
| COc1ccccc1C(=O)NCC1(c2ccccc2)CCC(=O)CC1 | 200 nM | – |
| COc1ccc(C(=O)NCC2(c3ccccc3)CCC(=O)CC2)cc1 | 10000 nM | – |
| C=CCNC(=O)O[C@H]1CC[C@@](CNC(=O)c2ccccc2OC)(c2ccccc2)CC1 | – | IC50 [2]: 112 nM; IC50 [3]: 70 nM; IC50 [4]: 18 nM |
| COc1ccccc1C(=O)NC[C@]1(c2ccccc2)CC[C@@H](OC(=O)Nc2ccccc2)CC1 | > 30000 nM | – |
| COc1ccccc1C(=O)N(C)CC1(c2ccccc2)CCNCC1 | > 30000 nM | – |
| COc1ccccc1S(=O)(=O)NCC1(c2ccccc2)CCC(=O)CC1 | > 30000 nM | – |
| COc1ccccc1C(=O)NC[C@]1(c2ccccc2)CC[C@@H](NC(=O)c2ccccc2Br)CC1 | 2790 nM | – |
| C=CCNC(=O)O[C@H]1CC[C@@](CNC(=O)c2cc(F)ccc2O)(c2ccccc2)CC1 | 140 nM | – |
| CCCNC(=O)O[C@H]1CC[C@](CNC(=O)c2ccccc2OC)(c2ccccc2)CC1 | – | IC50 [2]: 76 nM; IC50 [3]: 100 nM; IC50 [4]: 79 nM |
| C/C=C/C(=O)N[C@H]1CC[C@@](CNC(=O)c2ccccc2OC)(c2ccccc2)CC1 | 440 nM | – |
| COC(=O)N[C@H]1CC[C@@](CNC(=O)c2ccccc2OC)(c2ccccc2)CC1 | 135 nM | – |
| O=C1CCC(CNC(=O)c2cccc(Cl)c2)(c2ccccc2)CC1 | 30000 nM | – |

Further lines, with some results ahead:

| IC50 [1] | Structure (SMILES) | also measured |
| --- | --- | --- |
| 320 nM | C=CCN(C)C(=O)O[C@H]1CC[C@@](CNC(=O)c2ccccc2OC)(c2ccccc2)CC1 | – |
| 310 nM | COc1ccccc1C(=O)NC[C@]1(c2ccccc2)CC[C@@H](OC(=O)NCCO)CC1 | – |
| 130 nM | COCCCNC(=O)O[C@H]1CC[C@](CNC(=O)c2ccccc2OC)(c2ccccc2)CC1 | – |
| 90 nM | CCCCNC(=O)O[C@H]1CC[C@@](CNC(=O)c2ccccc2OC)(c2ccccc2)CC1 | – |
| 140 nM | COCCNC(=O)O[C@H]1CC[C@@](CNC(=O)c2ccccc2OC)(c2ccccc2)CC1 | – |
| 145 nM | COCCCNC(=O)O[C@H]1CC[C@@](CNC(=O)c2ccccc2OC)(c2ccccc2)CC1 | – |
| 1700 nM | COc1ccccc1C(=O)NC[C@]1(c2ccccc2)CC[C@@H](OC(=O)NCc2ccccc2)CC1 | – |
| 130 nM | COc1ccccc1C(=O)NC[C@]1(c2ccccc2)CC[C@H](OC(=O)NC(C)C)CC1 | – |
| 145 nM | C=CCN(C)C(=O)O[C@H]1CC[C@](CNC(=O)c2ccccc2OC)(c2ccccc2)CC1 | – |
| 75 nM | COc1ccccc1C(=O)NC[C@]1(c2ccccc2)CC[C@@H](OC(=O)NC(C)C)CC1 | – |
| 95 nM | COc1ccccc1C(=O)NC[C@]1(c2ccccc2)CC[C@H](OC(=O)NCCO)CC1 | – |
| 120 nM | C=C(C)CNC(=O)O[C@H]1CC[C@](CNC(=O)c2ccccc2OC)(c2ccccc2)CC1 | – |
| 140 nM | COCCNC(=O)O[C@H]1CC[C@](CNC(=O)c2ccccc2OC)(c2ccccc2)CC1 | – |
| 230 nM | C=CCNC(=O)O[C@H]1CC[C@@](CNC(=O)c2cc(Cl)ccc2OC)(c2ccccc2)CC1 | – |
| 140 nM | CCCCNC(=O)O[C@H]1CC[C@](CNC(=O)c2ccccc2OC)(c2ccccc2)CC1 | – |
| 205 nM | C=CCN(CC=C)C(=O)O[C@H]1CC[C@](CNC(=O)c2ccccc2OC)(c2ccccc2)CC1 | – |
| 242 nM | C=CCOC(=O)N[C@H]1CC[C@@](CNC(=O)c2ccccc2OC)(c2ccccc2)CC1 | – |
| 245 nM | COc1ccccc1C(=O)NC[C@]1(c2ccccc2)CC[C@H](OC(=O)NCc2ccccc2)CC1 | – |
| 8380 nM | C=CCNC(=O)O[C@H]1CC[C@@](CNC(=O)c2cccc(Cl)c2OC)(c2ccccc2)CC1 | – |
| 325 nM | C=CCNC(=O)O[C@H]1CC[C@@](CNC(=O)c2cccnc2OC)(c2ccccc2)CC1 | – |
| 840 nM | C=CCN(CC=C)C(=O)O[C@H]1CC[C@@](CNC(=O)c2ccccc2OC)(c2ccccc2)CC1 | – |
| 90 nM | C=C(C)CNC(=O)O[C@H]1CC[C@@](CNC(=O)c2ccccc2OC)(c2ccccc2)CC1 | – |
| 230 nM | C=CCOC(=O)O[C@H]1CC[C@](CNC(=O)c2ccccc2OC)(c2ccccc2)CC1 | – |
| 7200 nM | C=CCNC(=O)O[C@H]1CC[C@@](CNC(=O)c2cccc(Cl)c2O)(c2ccccc2)CC1 | – |
